Calls of active or inactive are those of the source. No cut-off for these calls is given here.
How the values were obtained:
[1] = target: T1, Toll-like receptor 1 (Mus musculus) (UniProt Q9EPQ1); assay: Inhibition TLR1-mediated NO production in mouse RAW264.7 cells at 300 nM
T1 sequence (whole entry): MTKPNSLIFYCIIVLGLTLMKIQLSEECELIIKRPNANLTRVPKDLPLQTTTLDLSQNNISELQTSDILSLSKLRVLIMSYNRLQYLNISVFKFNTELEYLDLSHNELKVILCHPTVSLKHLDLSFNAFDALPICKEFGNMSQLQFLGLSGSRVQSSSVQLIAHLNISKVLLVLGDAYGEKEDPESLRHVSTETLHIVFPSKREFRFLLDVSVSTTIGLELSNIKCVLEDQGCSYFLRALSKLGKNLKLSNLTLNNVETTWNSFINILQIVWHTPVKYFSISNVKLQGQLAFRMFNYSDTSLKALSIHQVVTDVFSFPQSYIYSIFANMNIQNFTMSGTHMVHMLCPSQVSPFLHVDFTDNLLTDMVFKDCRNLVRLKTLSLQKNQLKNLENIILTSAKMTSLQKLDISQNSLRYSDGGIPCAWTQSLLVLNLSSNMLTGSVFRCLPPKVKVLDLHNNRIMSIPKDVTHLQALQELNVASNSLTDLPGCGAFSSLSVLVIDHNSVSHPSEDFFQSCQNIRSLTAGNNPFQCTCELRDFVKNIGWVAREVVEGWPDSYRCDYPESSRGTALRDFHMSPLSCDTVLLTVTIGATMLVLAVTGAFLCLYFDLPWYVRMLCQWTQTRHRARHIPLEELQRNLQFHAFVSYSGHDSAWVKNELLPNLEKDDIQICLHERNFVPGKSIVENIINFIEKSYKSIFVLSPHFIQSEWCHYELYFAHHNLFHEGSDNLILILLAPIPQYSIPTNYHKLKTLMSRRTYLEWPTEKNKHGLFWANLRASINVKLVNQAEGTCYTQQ

[2] = target: T2, Toll-like receptor 6 (Mus musculus) (UniProt Q9EPW9); assay: Inhibition TLR6-mediated NO production in mouse RAW264.7 cells at 300 nM
T2 sequence (whole entry): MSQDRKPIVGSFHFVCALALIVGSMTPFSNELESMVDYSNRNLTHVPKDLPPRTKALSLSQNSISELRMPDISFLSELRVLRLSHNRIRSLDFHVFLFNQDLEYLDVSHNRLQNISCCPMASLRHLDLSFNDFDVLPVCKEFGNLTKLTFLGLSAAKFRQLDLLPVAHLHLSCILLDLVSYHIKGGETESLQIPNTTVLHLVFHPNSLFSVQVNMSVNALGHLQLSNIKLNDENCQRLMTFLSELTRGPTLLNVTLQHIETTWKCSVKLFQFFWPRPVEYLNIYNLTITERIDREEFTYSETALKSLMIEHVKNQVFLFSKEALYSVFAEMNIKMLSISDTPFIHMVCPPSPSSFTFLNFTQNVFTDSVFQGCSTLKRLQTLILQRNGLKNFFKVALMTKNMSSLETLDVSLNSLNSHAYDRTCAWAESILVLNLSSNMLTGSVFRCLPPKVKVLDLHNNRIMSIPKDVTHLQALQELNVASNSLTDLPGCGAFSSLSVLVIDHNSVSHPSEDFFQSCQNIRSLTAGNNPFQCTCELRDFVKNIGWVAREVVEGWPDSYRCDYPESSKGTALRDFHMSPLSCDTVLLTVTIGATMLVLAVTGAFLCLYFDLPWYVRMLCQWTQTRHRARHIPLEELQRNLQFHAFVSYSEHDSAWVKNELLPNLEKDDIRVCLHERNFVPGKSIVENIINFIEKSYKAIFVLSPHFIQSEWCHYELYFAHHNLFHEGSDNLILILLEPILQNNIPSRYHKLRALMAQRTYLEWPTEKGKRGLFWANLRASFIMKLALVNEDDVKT

[3] = target: T3, Toll-like receptor 4 (Mus musculus) (UniProt Q9QUK6); assay: Inhibition TLR4-mediated NO production in mouse RAW264.7 cells at 300 nM
T3 sequence (whole entry): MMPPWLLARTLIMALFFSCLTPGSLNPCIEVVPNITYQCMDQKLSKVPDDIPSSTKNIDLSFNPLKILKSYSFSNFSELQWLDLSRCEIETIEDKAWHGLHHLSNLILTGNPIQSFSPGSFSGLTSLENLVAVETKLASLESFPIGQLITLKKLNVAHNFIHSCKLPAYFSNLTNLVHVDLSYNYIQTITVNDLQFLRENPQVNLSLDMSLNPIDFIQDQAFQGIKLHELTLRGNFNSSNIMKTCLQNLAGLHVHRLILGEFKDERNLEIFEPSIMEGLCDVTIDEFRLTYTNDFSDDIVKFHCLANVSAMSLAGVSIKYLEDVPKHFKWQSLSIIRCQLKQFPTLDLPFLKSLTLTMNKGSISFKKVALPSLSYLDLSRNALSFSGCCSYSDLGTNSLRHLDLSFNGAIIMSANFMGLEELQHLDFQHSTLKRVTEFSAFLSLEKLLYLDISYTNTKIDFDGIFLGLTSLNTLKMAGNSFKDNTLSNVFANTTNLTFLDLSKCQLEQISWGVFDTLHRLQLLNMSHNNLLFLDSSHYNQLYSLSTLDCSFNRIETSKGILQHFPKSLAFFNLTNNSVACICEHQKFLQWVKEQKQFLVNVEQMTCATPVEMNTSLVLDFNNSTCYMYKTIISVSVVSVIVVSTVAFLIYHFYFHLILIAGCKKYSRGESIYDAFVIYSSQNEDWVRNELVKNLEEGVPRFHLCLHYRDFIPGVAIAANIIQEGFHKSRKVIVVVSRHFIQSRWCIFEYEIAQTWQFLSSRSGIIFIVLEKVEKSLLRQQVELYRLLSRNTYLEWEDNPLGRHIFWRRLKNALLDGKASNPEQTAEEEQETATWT

[4] = target: T4, Toll-like receptor 3 (Mus musculus) (UniProt Q99MB1); assay: Inhibition TLR3-mediated NO production in mouse RAW264.7 cells at 300 nM
T4 sequence (whole entry): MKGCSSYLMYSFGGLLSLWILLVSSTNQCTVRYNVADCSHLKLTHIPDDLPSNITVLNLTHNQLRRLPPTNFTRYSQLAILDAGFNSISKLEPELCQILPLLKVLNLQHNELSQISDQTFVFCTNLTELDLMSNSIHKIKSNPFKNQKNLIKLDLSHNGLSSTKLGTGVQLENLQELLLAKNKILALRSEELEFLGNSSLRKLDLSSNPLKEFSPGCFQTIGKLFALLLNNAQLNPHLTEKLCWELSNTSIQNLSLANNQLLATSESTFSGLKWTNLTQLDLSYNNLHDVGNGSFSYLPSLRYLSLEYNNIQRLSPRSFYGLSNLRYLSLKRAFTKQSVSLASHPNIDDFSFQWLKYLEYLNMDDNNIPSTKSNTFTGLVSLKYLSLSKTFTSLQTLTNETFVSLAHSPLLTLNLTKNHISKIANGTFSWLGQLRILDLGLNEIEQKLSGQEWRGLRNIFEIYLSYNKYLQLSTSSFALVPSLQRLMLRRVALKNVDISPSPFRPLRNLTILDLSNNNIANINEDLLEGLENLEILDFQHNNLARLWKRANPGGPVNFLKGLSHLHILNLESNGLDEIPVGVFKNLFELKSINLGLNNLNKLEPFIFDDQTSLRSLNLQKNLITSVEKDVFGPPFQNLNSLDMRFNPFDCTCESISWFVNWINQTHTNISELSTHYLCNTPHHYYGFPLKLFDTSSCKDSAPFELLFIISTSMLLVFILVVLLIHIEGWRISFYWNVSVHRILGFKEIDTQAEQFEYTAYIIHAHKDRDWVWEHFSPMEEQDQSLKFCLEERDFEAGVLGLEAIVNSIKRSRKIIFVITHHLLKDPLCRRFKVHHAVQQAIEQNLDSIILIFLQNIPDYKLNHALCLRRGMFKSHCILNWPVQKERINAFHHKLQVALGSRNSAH

[5] = target: Toll-like receptor 4 (Homo sapiens) (UniProt O00206); assay: Inhibition of TLR4 binding to […]
[6] = target: T5, Toll-like receptor 7 (Mus musculus) (UniProt P58681); assay: Inhibition TLR7-mediated NO production in mouse RAW264.7 cells at 300 nM
T5 sequence (whole entry): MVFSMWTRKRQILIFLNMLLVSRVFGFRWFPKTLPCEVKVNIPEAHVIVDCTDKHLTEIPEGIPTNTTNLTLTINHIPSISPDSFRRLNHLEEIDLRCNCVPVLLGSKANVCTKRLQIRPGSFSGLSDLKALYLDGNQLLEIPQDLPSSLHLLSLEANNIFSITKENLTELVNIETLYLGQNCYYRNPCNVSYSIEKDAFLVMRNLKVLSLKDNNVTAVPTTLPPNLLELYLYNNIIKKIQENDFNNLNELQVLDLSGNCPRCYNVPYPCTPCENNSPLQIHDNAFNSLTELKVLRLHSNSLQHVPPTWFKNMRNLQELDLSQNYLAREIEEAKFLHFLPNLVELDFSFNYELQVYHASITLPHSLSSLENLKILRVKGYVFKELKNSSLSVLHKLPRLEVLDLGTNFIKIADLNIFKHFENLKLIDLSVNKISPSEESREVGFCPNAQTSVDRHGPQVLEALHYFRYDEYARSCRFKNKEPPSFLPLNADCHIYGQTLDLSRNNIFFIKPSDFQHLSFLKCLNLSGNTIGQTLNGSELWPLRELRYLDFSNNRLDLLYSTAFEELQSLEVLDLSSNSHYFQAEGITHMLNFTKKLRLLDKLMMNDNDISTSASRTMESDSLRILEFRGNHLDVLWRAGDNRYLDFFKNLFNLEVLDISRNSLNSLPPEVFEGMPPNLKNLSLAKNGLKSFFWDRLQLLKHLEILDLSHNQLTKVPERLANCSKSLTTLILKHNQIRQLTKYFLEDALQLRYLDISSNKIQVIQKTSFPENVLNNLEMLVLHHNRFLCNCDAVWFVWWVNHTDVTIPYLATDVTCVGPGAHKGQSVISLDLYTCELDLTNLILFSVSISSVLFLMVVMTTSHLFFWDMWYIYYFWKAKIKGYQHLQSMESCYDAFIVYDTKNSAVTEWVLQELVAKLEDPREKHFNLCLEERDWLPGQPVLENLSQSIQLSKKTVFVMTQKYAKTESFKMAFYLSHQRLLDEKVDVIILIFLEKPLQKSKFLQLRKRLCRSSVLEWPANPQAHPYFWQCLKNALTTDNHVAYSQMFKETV

[7] = target: T3, Toll-like receptor 4 (Mus musculus); assay: Inhibition of LPS-induced TLR4 activation in mouse RAW264.7 cells at 200 nM to 200 uM; assay type: cell-based
Procedure, shortened: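 RAW264.7 mouse macrophages plated at 2×10^5 cells/ml on glass-bottom dishes 18 h before imaging. Washed with HBSS/25 mM HEPES pH 7.4, then placed in warmed conditioned Hanks imaging medium. Live-cell frames taken every 7.5 s: 5 baseline frames, vehicle or antagonist added, 20 frames, then LPS (E. coli 0111:B4) added, 20 further frames. C5a added to non-responding dishes to confirm the cells could respond.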

RAW264.7 = assay: Cytotoxicity against mouse RAW264.7 cells; assay type: cell-based
[8] = target: Toll-like receptor 2 (Mus musculus) (UniProt Q9QUN7); assay: Inhibition TLR2-mediated NO production in mouse RAW264.7 cells at 300 nM
Chain of Toll-like receptor 2 (Mus musculus) (Q9QUN7 whole entry): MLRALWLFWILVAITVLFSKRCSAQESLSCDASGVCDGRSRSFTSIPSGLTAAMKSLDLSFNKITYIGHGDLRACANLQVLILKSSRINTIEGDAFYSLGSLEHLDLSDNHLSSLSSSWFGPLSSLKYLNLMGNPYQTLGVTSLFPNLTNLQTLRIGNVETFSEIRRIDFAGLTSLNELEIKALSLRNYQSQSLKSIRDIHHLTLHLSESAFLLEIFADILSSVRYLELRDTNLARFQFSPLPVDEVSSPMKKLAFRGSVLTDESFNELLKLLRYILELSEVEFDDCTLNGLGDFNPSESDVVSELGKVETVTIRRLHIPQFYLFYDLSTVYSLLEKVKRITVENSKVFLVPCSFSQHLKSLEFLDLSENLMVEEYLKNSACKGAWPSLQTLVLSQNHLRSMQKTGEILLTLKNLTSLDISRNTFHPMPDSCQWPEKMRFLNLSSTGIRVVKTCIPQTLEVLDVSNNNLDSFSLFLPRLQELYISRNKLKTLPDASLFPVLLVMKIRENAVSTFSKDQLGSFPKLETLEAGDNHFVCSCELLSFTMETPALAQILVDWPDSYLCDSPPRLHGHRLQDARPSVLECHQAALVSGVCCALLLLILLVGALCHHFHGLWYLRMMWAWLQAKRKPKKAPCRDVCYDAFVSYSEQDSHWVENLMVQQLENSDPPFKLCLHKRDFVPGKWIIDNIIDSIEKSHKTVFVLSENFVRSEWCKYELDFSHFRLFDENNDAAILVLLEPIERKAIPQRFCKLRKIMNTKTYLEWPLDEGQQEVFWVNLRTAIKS

Chain of Toll-like receptor 4 (Homo sapiens) (O00206 whole entry): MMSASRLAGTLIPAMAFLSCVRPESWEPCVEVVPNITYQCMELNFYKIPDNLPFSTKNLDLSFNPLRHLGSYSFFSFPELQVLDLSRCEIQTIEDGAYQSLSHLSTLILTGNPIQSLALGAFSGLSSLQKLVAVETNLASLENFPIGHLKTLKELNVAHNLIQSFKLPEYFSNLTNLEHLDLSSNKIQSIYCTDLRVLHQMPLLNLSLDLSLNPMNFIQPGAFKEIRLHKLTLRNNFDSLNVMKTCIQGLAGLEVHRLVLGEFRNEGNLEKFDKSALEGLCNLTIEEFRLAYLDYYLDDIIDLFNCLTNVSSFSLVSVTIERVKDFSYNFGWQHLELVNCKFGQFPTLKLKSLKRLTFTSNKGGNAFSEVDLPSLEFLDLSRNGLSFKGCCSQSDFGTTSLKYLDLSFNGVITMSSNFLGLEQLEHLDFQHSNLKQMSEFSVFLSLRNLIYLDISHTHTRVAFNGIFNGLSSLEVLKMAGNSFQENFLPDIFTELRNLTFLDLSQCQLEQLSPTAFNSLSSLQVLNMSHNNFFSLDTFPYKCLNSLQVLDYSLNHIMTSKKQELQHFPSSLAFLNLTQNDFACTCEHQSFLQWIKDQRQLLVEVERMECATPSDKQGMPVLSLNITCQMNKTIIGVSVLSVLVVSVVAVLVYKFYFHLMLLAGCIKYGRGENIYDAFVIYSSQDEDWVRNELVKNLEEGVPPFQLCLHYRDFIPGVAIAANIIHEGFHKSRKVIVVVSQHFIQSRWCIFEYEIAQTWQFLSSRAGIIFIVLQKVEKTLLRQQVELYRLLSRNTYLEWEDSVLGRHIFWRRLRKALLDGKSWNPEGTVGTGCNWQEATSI

Row | Structure (SMILES) | Activity [1] | Activity [2] | Activity [3] | Activity [4] | Activity [5] | Activity [6] | Activity [7] | Activity (RAW264.7) | Activity [8]
1 | CCOc1ccc(OCC(O)CN(C)Cc2c(C)nn(Cc3ccccc3Cl)c2C)cc1 (configuration not stated) | inactive | inactive | Active | inactive | Active | inactive | Active | Non-toxic | inactive
2 | CC(C)CC(=O)Nc1ccc(OC(=O)C23CC4CC(CC(C4)C2)C3)cc1 | – | – | – | – | Active | – | Active | Non-toxic | –

— ChEMBL document CHEMBL1221358, “Application of a novel in silico high-throughput screen to identify selective inhibitors for protein-protein interactions” (Bioorg Med Chem Lett, 2010)
